# Compound activity: PubChem, Johns Hopkins Ion Channel Center
# Kir21 block: blocks the mouse Kir2.1 inward-rectifier potassium channel; P35561; HEK293-Kir2.1, FluxOR thallium flux fluorescence; active compounds read low; B-score at 10 µM; hit rate 0.85% among 310,000; AID 1672;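 active means fluorescence ratio B-score at or below minus 3 SD of library scores, with starting-brightness B-score within 2 SD, cut at about -4.2 in these data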;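 further: channel flux triggered by added potassium and thallium sulfate stimulus; B-score of peak minus minimum fluorescence over baseline after thallium stimulus; more negative B-score means stronger Kir2.1 block with less thallium influx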
# MrgX1 ag: activates human MrgX1 receptor signaling; MrgX1-HEK293 cells, Fluo-4 calcium fluorescence, agonist mode; active compounds read high; B-score at 10 µM; hit rate 0.44% among 310,000;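 active means calcium response B-score plate-corrected fluorescence ratio at least 3 library SD, with starting fluorescence B-score inside 5 SD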
# Target sequence (Q96LB2 whole entry, looked up): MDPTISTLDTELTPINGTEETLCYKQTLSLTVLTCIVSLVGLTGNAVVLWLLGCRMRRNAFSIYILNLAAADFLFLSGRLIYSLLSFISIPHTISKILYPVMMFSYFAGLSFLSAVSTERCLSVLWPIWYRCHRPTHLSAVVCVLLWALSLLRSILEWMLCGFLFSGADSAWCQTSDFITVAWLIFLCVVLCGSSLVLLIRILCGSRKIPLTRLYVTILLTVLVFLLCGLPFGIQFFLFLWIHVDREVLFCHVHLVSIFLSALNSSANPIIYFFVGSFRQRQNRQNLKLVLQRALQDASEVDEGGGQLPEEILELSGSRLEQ
#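 Test system: HEK293 cells stably expressing human MrgX1 receptor; amount: 15,000 cells per well; doses: compound delivered in addition one of three; times: overnight plating before 1 h dye loading; detection: Fluo-4 NW calcium-flux fluorescence, kinetic read; read-out basis: B-scored fluorescence response ratio; controls: positive and negative controls per plate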
# MrgX1 antagonist: human MrgX1 receptor antagonism, primary screen; MRGX1-HEK293 calcium flux, Fluo-4, BAM8-22 antagonism; active compounds read low; B-score at 10 µM; hit rate 1.3% among 310,000; AID 588676;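 active means calcium-response B-score plate-corrected more than 3 library SD below zero, starting fluorescence within 5 deviations, no agonist response on first addition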;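 further: peak minus trough fluorescence over baseline after final BAM8-22 challenge near maximal dose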
# RGS4 act: potentiators or activators of RGS4; hit rate 0.92% among 310,000; AID 463111; HEK293 M3R/inducible RGS4, carbachol calcium flux Fluo4; active compounds read low; B-score at 10 µM;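 active means B-score of the integrated calcium signal more than 4 SD below the library mean, with starting fluorescence not abnormally high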;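 further: negative B-score means reduced calcium response which marks RGS4 activation or potentiation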
#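 Reagent: ECmax carbachol challenge; Test system: M3R-expressing HEK293 line, RGS4 induced by doxycycline; Schedule: overnight RGS4 induction, 30 min dye load 37 °C, 20 min compound RT; Detection: calcium dye Fluo4 fluorescence; Read-out: Agonist-evoked peak-minus-minimum fluorescence over baseline, integrated ratio, B score.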
# MrgX1 allo act: human MrgX1 positive allosteric modulation, primary screen. B-score at 10 µM. Q96LB2. AID 588675. MrgX1-HEK293, Fluo-4 calcium flux, FDSS; active compounds read high. hit rate 0.63% among 310,000;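 active means plate-corrected calcium response at least 3 library SD above typical, normal starting fluorescence, not activating the receptor alone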;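 further: compound read alongside a low EC10 to EC30 dose of BAM8-22 agonist; peak minus trough fluorescence over baseline measured at the second addition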
# RGS4 block: inhibitors of human RGS4 | P49798 | HEK293 M3R/RGS4 inducible, Fluo-4 calcium flux; active compounds read high; triggered by carbachol at its EC20 | B-score at 10 µM | hit rate 0.45% among 310,000 | AID 463165;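 active means B-score, a plate-corrected calcium signal, over three deviations above library mean, with baseline fluorescence within five deviations of library mean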;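 further: RGS4 expression induced by doxycycline in cells with stable M3 receptor; B-score is computed from the integrated fluorescence ratio over baseline after carbachol; higher B-score means a larger calcium signal and so more RGS4 inhibition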
# Target sequence (P49798 whole entry, looked up): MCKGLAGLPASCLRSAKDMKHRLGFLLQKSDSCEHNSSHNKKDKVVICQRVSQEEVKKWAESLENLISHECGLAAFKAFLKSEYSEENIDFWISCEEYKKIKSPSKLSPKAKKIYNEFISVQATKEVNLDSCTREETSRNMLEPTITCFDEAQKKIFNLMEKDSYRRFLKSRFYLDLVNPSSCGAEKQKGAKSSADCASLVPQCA
# * hit, by the source's call; i = inactive; nt = not tested or not shown. Rows were chosen to be rich in hits. Some 4.1% of all compounds tested hit in one or more screens of this group.
SMILES,Kir21 block,MrgX1 ag,MrgX1 antagonist,RGS4 act,MrgX1 allo act,RGS4 block
NC(N)=N/N=C/c1ccc(Cl)c(Cl)c1,-5.01*,30.6*,i,i,i,i
COC(=O)c1ccc(N)nc1,-0.5,i,i,i,i,i
O=[N+]([O-])CC(c1ccc(F)cc1)c1c[nH]c2ccccc12 (centres undefined),0.02,i,i,i,6.51*,i
O=C(O)c1ccc(N/N=C/C=C/c2ccc([N+](=O)[O-])o2)cc1,-1.38,i,-4.55*,i,i,i
O=S(=O)(NCCc1ccccc1F)c1cccc(S(=O)(=O)N2CCOCC2)c1,-1.2,i,i,i,i,i
CC(=O)Nc1ccc(S(=O)(=O)N2CCC(C(=O)NCc3cccnc3)CC2)cc1,0.34,i,i,i,i,i
O=C(COc1ncnc2c(Cl)cc(Cl)cc12)NC1CCCCCC1,-0.75,i,i,i,i,i
O=S(=O)(Nc1cccc(CCc2ccccn2)c1)c1ccc(Cl)cc1,-9.25*,i,i,i,i,i
Cc1cc(C)c2c(=O)n(CC(=O)NCCCN3CCOCC3)sc2n1,0.98,i,i,i,i,i
COc1ccc(NS(=O)(=O)c2cc(NC(=O)CNC(=O)c3cccc(OC)c3)ccc2C)cc1,1.3,i,i,i,i,i
C=Cc1ccc2c(c1)OCCOCCOCCOCCOCCO2,0.55,i,i,i,i,i
Cc1ccc(S(=O)(=O)N2[C@@H](c3ccccc3)C(C(=O)O)=CC[C@H]2c2cccc(Cl)c2)cc1,nt,i,i,nt,7.39*,nt
COC(=O)[C@@]1(Cc2ccc(OC)cc2)[C@H]2c3cc(C(=O)N4CCCC4)n(Cc4c(CO)[nH]cc(C)c4=O)c3C[C@H]2CN1C(=O)c1ccccc1,1.74,i,-5.6*,i,i,i
Cc1ccc(S(=O)(=O)N(C)CC(=O)N2CCOCC2)cc1,-0.28,i,i,i,i,i
c1cncc(-c2nc(N3CCOCC3)c3ccccc3n2)c1,-0.05,i,i,i,i,i
COc1ccc(OC(C)C(=O)N2CCCc3ccccc32)cc1 (centres undefined),-4.84*,i,i,i,i,i
CCCCCn1c(=O)c2ccccc2n2c(=S)[nH]nc12,-0.99,i,i,i,i,i
CCn1c(=O)c([N+](=O)[O-])c(NCCN(C)C)c2ccccc21,1.22,i,i,i,i,i
CC(=O)Oc1cc(O)c2c(=O)c(OC(C)=O)c(-c3ccc(OC(C)=O)c(OC(C)=O)c3)oc2c1,-1.23,i,i,i,7.97*,i
CCc1c2ccccc2nn1-c1ccccc1C(=O)C(C)=O,-4.83*,i,i,i,i,i
CCOC(=O)c1cnc2c(C)cccc2c1NCCc1ccc(OC)c(OC)c1,-7.58*,i,i,-7.42*,i,i
Cc1ccc(-c2cc(C(=O)Nc3ccccn3)c3ccccc3n2)o1,-1.21,i,-5.13*,i,i,i
Cc1ccc(CNC(=O)CCC(=O)Nc2nnc(C3CCCCC3)s2)cc1,-0.21,i,i,i,i,i
CC[C@H](C)/C=C/C1=CC2=C(Cl)C(=O)[C@@]3(C)OC(=O)C(C(=O)[C@H](C)[C@@H](C)O)=C3C2=CO1,-0.61,i,i,i,10.4*,i
Cc1[nH]c2ccccc2c1/C=N/NC(=O)CNC(=O)Cc1ccccc1,0.05,i,i,i,i,i
SMILES,Kir21 block,MrgX1 ag,MrgX1 antagonist,RGS4 act,MrgX1 allo act,RGS4 block
Cc1oc2cc(Br)c(O)c(Br)c2c1-c1ccccc1,0.11,i,i,i,14.7*,i
CC(=O)Nc1ccc(C(=O)N/N=C/c2ccccc2OC(=O)c2ccc(Cl)cc2)cc1,0.35,i,i,-7.26*,i,i
CCOc1nc(Nc2ccc(OC)cc2)nc(OCC)n1,-1.03,i,i,i,i,i
O=C(NCCN1CCOCC1)c1ccc2c(c1)N(Cc1ccc(Cl)cc1)C(=O)CS2,-1.42,i,i,-7.26*,i,i
Cc1ccc(CNC(=O)c2ccc(N3CCCC3=O)cc2)cc1,-1.38,i,i,i,i,i
CCCC(=O)NC(Nc1ccc(S(=O)(=O)Nc2ncccn2)cc1)(C(=O)OCC)C(F)(F)F (centres undefined),-0.28,i,i,i,i,i
C=CCn1c(-c2ccc(OC)cc2)csc1=Nc1c(C)n(C)n(-c2ccccc2)c1=O,-0.77,i,i,i,i,i
CCn1c(C)cs/c1=N\S(=O)(=O)c1ccccc1,-0.49,i,i,i,i,i
Cc1ccccc1Oc1ccc(NC(=O)C2CC=CCC2C(=O)O)cc1 (centres undefined),-0.39,i,i,i,i,i
Cc1cccc(Cn2c(Cc3ccccc3)nc3ccccc32)c1,-10.6*,i,i,i,i,i
Fc1ccc(OCCOCCN2CCNCC2)cc1,-1.59,i,i,i,i,i
CN(C)c1ccc(/C=C2\C(=N)N3N=C(CC(=O)N4CCCCC4)SC3=NC2=O)cc1,-0.67,54.9*,i,i,i,i
COc1ccc(C)cc1NC(=O)C(Sc1nnc(Nc2ccccc2F)s1)c1ccccc1 (centres undefined),0.37,i,i,i,i,i
COc1cccc(N2C(=O)c3ccncc3C2=O)c1,-0.5,i,i,i,i,i
Cc1ccc(/C=C2/Sc3ccccc3N(CC(=O)NCC3CCCO3)C2=O)cc1 (centres undefined),0.01,i,i,-7.44*,i,i
O=C1c2cccc3c([N+](=O)[O-])ccc(c23)C(=O)N1O,-3.41,i,-8.56*,i,i,i
CCN(CC)C1CCN(C(=O)c2cc(COc3ccc(F)cc3Cl)on2)C1 (centres undefined),-0.11,i,i,-7.03*,i,i
COc1ccccc1/C=C/C=N/n1c(-c2n[nH]c3c2CCC3)n[nH]c1=S,1.95,i,i,i,i,i
O=C(Cc1ccc(F)cc1)Nc1ccccc1Sc1ccccc1,-6.28*,i,i,i,i,i
CCSc1nnc(NC(=O)COc2ccccc2[N+](=O)[O-])s1,2.22,i,i,i,8.61*,i
COc1ccc(-c2c[n+](CC(=O)OC3CC(C)CCC3C(C)C)c3n2CCC3)cc1 (centres undefined),-5.22*,i,-4.85*,-6.97*,i,i
